Columns and labels:
Rattus norvegicus [1] = test: Distribution of Radioactivity in pancreas of Fisher 344 Rats by intravenous administration of compound after 5 minutes expressed as dose/gram; type: ADME, organism-based; conditions: in vivo
Procedure, shortened: (§1)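 Female Fischer 344 rats, 10-12 weeks old (170-200 g), fed and watered ad libitum; four rats per time point. Each received ~6.3 μCi in 0.05 mL saline (pH 7.4, filtered), given by lateral tail vein under ether anesthesia. Tissues taken at 5 min, 1 h, 4 h and 1 day. Injectate standards used; values as mean % injected dose/g with range.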

Rattus norvegicus [2] = test: Distribution of Radioactivity in small intestine of Fisher 344 Rats by intravenous administration of compound after 1 hour expressed as dose/gram; type: ADME, organism-based; conditions: in vivo
Procedure, shortened: (§2)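 Female Fischer 344 rats, 10-12 weeks old (170-200 g), food and water ad libitum; four rats per time point. About 6.3 μCi given in 0.05 mL saline (pH 7.4, filtered) by lateral tail vein under ether anesthesia. Tissues sampled at 5 min, 1 h, 4 h or 1 day. %ID/g computed from injectate standards; mean and range given.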

Rattus norvegicus [3] = test: Distribution of Radioactivity in small intestine of Fisher 344 Rats by intravenous administration of compound after 1 day expressed as dose/gram; type: ADME, organism-based; conditions: in vivo, 24 h; procedure, shortened: as §2
Rattus norvegicus [4] = test: Distribution of Radioactivity in small intestine of Fisher 344 Rats by intravenous administration of compound after 4 hour expressed as dose/gram; type: ADME, organism-based; conditions: in vivo; procedure, shortened: as §2
Rattus norvegicus [5] = test: Distribution of Radioactivity in small intestine of Fisher 344 Rats by intravenous administration of compound after 5 minutes expressed as dose/gram; type: ADME, organism-based; conditions: in vivo; procedure, shortened: as §2
Rattus norvegicus [6] = test: Distribution of Radioactivity in spleen of Fisher 344 Rats by intravenous administration of compound after 1 hour expressed as dose/gram; type: ADME, organism-based; conditions: in vivo; procedure, shortened: as §2
Rattus norvegicus [7] = test: Distribution of Radioactivity in spleen of Fisher 344 Rats by intravenous administration of compound after 1 day expressed as dose/gram; type: ADME, organism-based; conditions: in vivo, 24 h; procedure, shortened: as §2
Rattus norvegicus [8] = test: Distribution of Radioactivity in spleen of Fisher 344 Rats by intravenous administration of compound after 4 hour expressed as dose/gram; type: ADME, organism-based; conditions: in vivo; procedure, shortened: as §2
Rattus norvegicus [9] = test: Distribution of Radioactivity in spleen of Fisher 344 Rats by intravenous administration of compound after 5 minutes expressed as dose/gram; type: ADME, organism-based; conditions: in vivo; procedure, shortened: as §2
Rattus norvegicus [10] = test: Distribution of Radioactivity in stomach of Fisher 344 Rats by intravenous administration of compound after 1 hour expressed as dose/gram; type: ADME, organism-based; conditions: in vivo; procedure, shortened: as §2
Rattus norvegicus [11] = test: Distribution of Radioactivity in stomach of Fisher 344 Rats by intravenous administration of compound after 1 day expressed as dose/gram; type: ADME, organism-based; conditions: in vivo, 24 h; procedure, shortened: as §2
Rattus norvegicus [12] = test: Distribution of Radioactivity in stomach of Fisher 344 Rats by intravenous administration of compound after 5 minutes expressed as dose/gram; type: ADME, organism-based; conditions: in vivo; procedure, shortened: as §2
Rattus norvegicus [13] = test: Distribution of Radioactivity in thymus of Fisher 344 Rats by intravenous administration of compound after 1 hour expressed as dose/gram; type: ADME, organism-based; conditions: in vivo; procedure, shortened: as §2
Rattus norvegicus [14] = test: Distribution of Radioactivity in thymus of Fisher 344 Rats by intravenous administration of compound after 1 day expressed as dose/gram; type: ADME, organism-based; conditions: in vivo, 24 h; procedure, shortened: as §2
Rattus norvegicus [15] = test: Distribution of Radioactivity in thymus of Fisher 344 Rats by intravenous administration of compound after 4 hour expressed as dose/gram; type: ADME, organism-based; conditions: in vivo; procedure, shortened: as §2
Rattus norvegicus [16] = test: Distribution of Radioactivity in thymus of Fisher 344 Rats by intravenous administration of compound after 5 minutes expressed as dose/gram; type: ADME, organism-based; conditions: in vivo; procedure, shortened: as §2
Rattus norvegicus [17] = test: Distribution of Radioactivity in lungs of Fisher 344 Rats by intravenous administration of compound after 4 hour expressed as dose/gram; type: ADME, organism-based, Lung; conditions: in vivo; procedure, shortened: as §1
Rattus norvegicus [18] = test: Distribution of Radioactivity in lungs of Fisher 344 Rats by intravenous administration of compound after 5 minutes expressed as dose/gram; type: ADME, organism-based, Lung; conditions: in vivo; procedure, shortened: as §1
Rattus norvegicus [19] = test: Distribution of Radioactivity in pancreas of Fisher 344 Rats by intravenous administration of compound after 1 hour expressed as dose/gram; type: ADME, organism-based; conditions: in vivo; procedure, shortened: as §1
Rattus norvegicus [20] = test: Distribution of Radioactivity in pancreas of Fisher 344 Rats by intravenous administration of compound after 1 day expressed as dose/gram; type: ADME, organism-based; conditions: in vivo, 24 h; procedure, shortened: as §1
Rattus norvegicus [21] = test: Distribution of Radioactivity in adrenals of Fisher 344 Rats by intravenous administration of compound after 1 hour expressed as dose/gram; type: ADME, organism-based, Adrenal gland; conditions: in vivo; procedure, shortened: as §1
Rattus norvegicus [22] = test: Distribution of Radioactivity in adrenals of Fisher 344 Rats by intravenous administration of compound after 4 hour expressed as dose/gram; type: ADME, organism-based, Adrenal gland; conditions: in vivo; procedure, shortened: as §1
Rattus norvegicus [23] = test: Distribution of Radioactivity in adrenals of Fisher 344 Rats by intravenous administration of compound after 5 minutes expressed as dose/gram; type: ADME, organism-based, Adrenal gland; conditions: in vivo; procedure, shortened: as §1
Rattus norvegicus [24] = test: Distribution of Radioactivity in blood of Fisher 344 Rats by intravenous administration of compound after 1 hour expressed as dose/gram; type: ADME, organism-based; conditions: in vivo; procedure, shortened: as §1
Rattus norvegicus [25] = test: Distribution of Radioactivity in blood of Fisher 344 Rats by intravenous administration of compound after 1 day expressed as dose/gram; type: ADME, organism-based; conditions: in vivo, 24 h; procedure, shortened: as §1
Rattus norvegicus [26] = test: Distribution of Radioactivity in blood of Fisher 344 Rats by intravenous administration of compound after 4 hour expressed as dose/gram; type: ADME, organism-based; conditions: in vivo; procedure, shortened: as §1
Rattus norvegicus [27] = test: Distribution of Radioactivity in blood of Fisher 344 Rats by intravenous administration of compound after 5 minutes expressed as dose/gram; type: ADME, organism-based; conditions: in vivo; procedure, shortened: as §1
Rattus norvegicus [28] = test: Distribution of Radioactivity in kidneys of Fisher 344 Rats by intravenous administration of compound after 1 hour expressed as dose/gram; type: ADME, organism-based, Kidney; conditions: in vivo; procedure, shortened: as §1
Rattus norvegicus [29] = test: Distribution of Radioactivity in kidneys of Fisher 344 Rats by intravenous administration of compound after 1 day expressed as dose/gram; type: ADME, organism-based, Kidney; conditions: in vivo, 24 h; procedure, shortened: as §1
Rattus norvegicus [30] = test: Distribution of Radioactivity in kidneys of Fisher 344 Rats by intravenous administration of compound after 4 hour expressed as dose/gram; type: ADME, organism-based, Kidney; conditions: in vivo; procedure, shortened: as §1
Rattus norvegicus [31] = test: Distribution of Radioactivity in pancreas of Fisher 344 Rats by intravenous administration of compound after 4 hour expressed as dose/gram; type: ADME, organism-based; conditions: in vivo; procedure, shortened: as §1
Rattus norvegicus [32] = test: Distribution of Radioactivity in kidneys of Fisher 344 Rats by intravenous administration of compound after 5 minutes expressed as dose/gram; type: ADME, organism-based, Kidney; conditions: in vivo; procedure, shortened: as §1
Rattus norvegicus [33] = test: Distribution of Radioactivity in liver of Fisher 344 Rats by intravenous administration of compound after 1 hour expressed as dose/gram; type: ADME, organism-based; conditions: in vivo; procedure, shortened: as §1
Rattus norvegicus [34] = test: Distribution of Radioactivity in liver of Fisher 344 Rats by intravenous administration of compound after 1 day expressed as dose/gram; type: ADME, organism-based; conditions: in vivo, 24 h; procedure, shortened: as §1
Rattus norvegicus [35] = test: Distribution of Radioactivity in liver of Fisher 344 Rats by intravenous administration of compound after 4 hour expressed as dose/gram; type: ADME, organism-based; conditions: in vivo; procedure, shortened: as §1
Rattus norvegicus [36] = test: Distribution of Radioactivity in liver of Fisher 344 Rats by intravenous administration of compound after 5 minutes expressed as dose/gram; type: ADME, organism-based; conditions: in vivo; procedure, shortened: as §1
Rattus norvegicus [37] = test: Distribution of Radioactivity in lungs of Fisher 344 Rats by intravenous administration of compound after 1 hour expressed as dose/gram; type: ADME, organism-based, Lung; conditions: in vivo; procedure, shortened: as §1
Rattus norvegicus [38] = test: Distribution of Radioactivity in lungs of Fisher 344 Rats by intravenous administration of compound after 1 day expressed as dose/gram; type: ADME, organism-based, Lung; conditions: in vivo, 24 h; procedure, shortened: as §1
Rattus norvegicus [39] = test: Distribution of Radioactivity in adrenals of Fisher 344 Rats by intravenous administration of compound after 1 day expressed as dose/gram; type: ADME, organism-based, Adrenal gland; conditions: in vivo, 24 h; procedure, shortened: as §1
Rattus norvegicus [40] = test: Distribution of Radioactivity in stomach of Fisher 344 Rats by intravenous administration of compound after 4 hour expressed as dose/gram; type: ADME, organism-based; conditions: in vivo; procedure, shortened: as §2

Injected (Rattus norvegicus [1]): 0.361%
Injected (Rattus norvegicus [2]): 1.421%
Injected (Rattus norvegicus [3]): 0.044%
Injected (Rattus norvegicus [4]): 0.218%
Injected (Rattus norvegicus [5]): 0.62%
Injected (Rattus norvegicus [6]): 0.14%
Injected (Rattus norvegicus [7]): 0.065%
Injected (Rattus norvegicus [8]): 0.062%
Injected (Rattus norvegicus [9]): 0.355%
Injected (Rattus norvegicus [10]): 0.081%
Injected (Rattus norvegicus [11]): 0.023%
Injected (Rattus norvegicus [12]): 0.243%
Injected (Rattus norvegicus [13]): 0.13%
Injected (Rattus norvegicus [14]): 0.024%
Injected (Rattus norvegicus [15]): 0.035%
Injected (Rattus norvegicus [16]): 0.335%
Injected (Rattus norvegicus [17]): 0.124%
Injected (Rattus norvegicus [18]): 1.123%
Injected (Rattus norvegicus [19]): 0.299%
Injected (Rattus norvegicus [20]): 0.035%
Injected (Rattus norvegicus [21]): 0.141%
Injected (Rattus norvegicus [22]): 0.047%
Injected (Rattus norvegicus [23]): 0.275%
Injected (Rattus norvegicus [24]): 0.698%
Injected (Rattus norvegicus [25]): 0.051%
Injected (Rattus norvegicus [26]): 0.134%
Injected (Rattus norvegicus [27]): 1.949%
Injected (Rattus norvegicus [28]): 2.717%
Injected (Rattus norvegicus [29]): 1.128%
Injected (Rattus norvegicus [30]): 1.148%
Injected (Rattus norvegicus [31]): 0.044%
Injected (Rattus norvegicus [32]): 5.44%
Injected (Rattus norvegicus [33]): 1.27%
Injected (Rattus norvegicus [34]): 0.15%
Injected (Rattus norvegicus [35]): 0.278%
Injected (Rattus norvegicus [36]): 2.844%
Injected (Rattus norvegicus [37]): 0.424%
Injected (Rattus norvegicus [38]): 0.065%
Injected (Rattus norvegicus [39]): 0.044%
Injected (Rattus norvegicus [40]): 0.028%
Substance: beta-[103,106Ru]Ruthenocenylalanine
